From ChEMBL document CHEMBL1143542, “Structure-activity relationships of bivalent aminoglycosides and evaluation of their microbiological activities” (2005)
Values after ≈ are worked out from the molar mass of the structure shown.

Tests used:
Pseudomonas aeruginosa [1] = test: (§1) Susceptibility testing against Pseudomonas aeruginosa PAE_NUH03; R=Resistant; type: functional
Pseudomonas aeruginosa [2] = test: Minimum inhibitory concentration against Pseudomonas aeruginosa ATCC 27853; type: functional
Method in brief: (§2)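 Broth microdilution following CLSI M100-S12. Stocks were 10 mg/mL in water, diluted in Mueller–Hinton broth to a top level of 128, then serially 2-fold in plates. Bacteria in cation-adjusted Mueller–Hinton broth were mixed 1:1 with drug and incubated 16–20 h at 35 °C. MIC was the lowest concentration with no visible growth. Run in duplicate with no-antibiotic and no-inoculum (sterility) controls.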

Pseudomonas aeruginosa [3] = test: Susceptibility testing against Pseudomonas aeruginosa PAE_NUH19; S=Susceptible; type: functional
Pseudomonas aeruginosa [4] = test: Susceptibility testing against Pseudomonas aeruginosa PAE_NUH21; S=Susceptible; type: functional
Pseudomonas aeruginosa [5] = test: (§3) Susceptibility testing against Pseudomonas aeruginosa PAE_NUH04; R=Resistant; type: functional
Pseudomonas aeruginosa [6] = test: Susceptibility testing against Pseudomonas aeruginosa PAE_NUH25; S=Susceptible; type: functional
Pseudomonas aeruginosa [7] = test: Minimum inhibitory concentration against Pseudomonas aeruginosa PAO-1; Range is 0.25-1; type: functional
Escherichia coli = test: In vitro minimum inhibitory concentration against Escherichia coli ATCC 25922; Range is 0.25-1; type: functional
Pseudomonas aeruginosa [8] = test: (§4) Susceptibility testing against Pseudomonas aeruginosa PAE_NUH06; R=Resistant; type: functional
Pseudomonas aeruginosa [9] = test: Susceptibility testing against Pseudomonas aeruginosa PAE_NUH17; S=Susceptible; type: functional
Staphylococcus aureus [10] = test: In vitro minimum inhibitory concentration against Staphylococcus aureus MRSA 3359; type: functional; method in brief: as §2
Pseudomonas aeruginosa [11] = test: (§5) Susceptibility testing against Pseudomonas aeruginosa PAE_NUH23; R=Resistant; type: functional
Pseudomonas aeruginosa [12] = test: Susceptibility testing against Pseudomonas aeruginosa PAE_NUH18; S=Susceptible; type: functional
Pseudomonas aeruginosa [13] = test: Susceptibility testing against Pseudomonas aeruginosa PAE_NUH20; S=Susceptible; type: functional
Enterococcus faecalis = test: In vitro minimum inhibitory concentration against Enterococcus faecalis 29212; range is 8-32 ug/ml; type: functional; method in brief: as §2
Pseudomonas aeruginosa [14] = test: (§6) Susceptibility testing against Pseudomonas aeruginosa PAE_NUH01; R=Resistant; type: functional
Pseudomonas aeruginosa [15] = test: Susceptibility testing against Pseudomonas aeruginosa PAE_NUH07; S=Susceptible; type: functional
Method in brief: (§7)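 Disk diffusion susceptibility profiling against a panel of empirically used antipseudomonal antibiotics. Each strain was categorised as susceptible (S) or intermediate (I).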

Pseudomonas aeruginosa [16] = test: Susceptibility testing against Pseudomonas aeruginosa PAE_NUH22; S=Susceptible; type: functional
Pseudomonas aeruginosa [17] = test: Minimum inhibitory concentration against Pseudomonas aeruginosa ATCC 27853; Range is 0.25-1; type: functional
Staphylococcus aureus [18] = test: In vitro minimum inhibitory concentration against Staphylococcus aureus ATCC 29213; Range is 0.12-1; type: functional
Pseudomonas aeruginosa [19] = test: (§8) Susceptibility testing against Pseudomonas aeruginosa PAE_NUH02; R=Resistant; type: functional
Pseudomonas aeruginosa [20] = test: Susceptibility testing against Pseudomonas aeruginosa PAE_NUH24; S=Susceptible; type: functional
Pseudomonas aeruginosa [21] = test: (§9) Susceptibility testing against Pseudomonas aeruginosa PAE_NUH05; R=Resistant; type: functional
Pseudomonas aeruginosa [22] = test: as §6; type: functional, organism-based
Method in brief: (§10)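 Disk diffusion susceptibility profiling of P. aeruginosa reference and clinical isolates against empirically used antipseudomonal antibiotics. Each isolate was categorised as susceptible, intermediate or resistant.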

Pseudomonas aeruginosa [23] = test: Susceptibility testing against Pseudomonas aeruginosa PAE_NUH20; R=Resistant; type: functional, organism-based; method in brief: as §10
Pseudomonas aeruginosa [24] = test: as §8; type: functional, organism-based; method in brief: as §10
Pseudomonas aeruginosa [25] = test: Susceptibility testing against Pseudomonas aeruginosa PAE_NUH22; R=Resistant; type: functional, organism-based; method in brief: as §10
Pseudomonas aeruginosa [26] = test: Susceptibility testing against Pseudomonas aeruginosa PAE_NUH24; R=Resistant; type: functional, organism-based; method in brief: as §10
Pseudomonas aeruginosa [27] = test: Susceptibility testing against Pseudomonas aeruginosa PAE_NUH17; R=Resistant; type: functional, organism-based; method in brief: as §10
Pseudomonas aeruginosa [28] = test: Susceptibility testing against Pseudomonas aeruginosa PAE_NUH19; R=Resistant; type: functional, organism-based; method in brief: as §10
Pseudomonas aeruginosa [29] = test: Susceptibility testing against Pseudomonas aeruginosa PAE_NUH07; R=Resistant; type: functional, organism-based; method in brief: as §10
Pseudomonas aeruginosa [30] = test: as §3; type: functional, organism-based; method in brief: as §10
Pseudomonas aeruginosa [31] = test: as §9; type: functional, organism-based; method in brief: as §10
Pseudomonas aeruginosa [32] = test: as §4; type: functional, organism-based; method in brief: as §10
Pseudomonas aeruginosa [33] = test: Susceptibility testing against Pseudomonas aeruginosa PAE_NUH21; I=Intermediate; type: functional, organism-based; method in brief: as §7
Pseudomonas aeruginosa [34] = test: as §5; type: functional, organism-based; method in brief: as §10
Pseudomonas aeruginosa [35] = test: Susceptibility testing against Pseudomonas aeruginosa PAE_NUH25; R=Resistant; type: functional, organism-based; method in brief: as §10
Pseudomonas aeruginosa [36] = test: as §1; type: functional, organism-based; method in brief: as §10
Pseudomonas aeruginosa [37] = test: Susceptibility testing against Pseudomonas aeruginosa PAE_NUH18; R=Resistant; type: functional, organism-based; method in brief: as §10
Pseudomonas aeruginosa [38] = test: Susceptibility testing against Pseudomonas aeruginosa ATCC 27853; S=Susceptible; type: functional, organism-based; method in brief: as §7

NC[C@H]1O[C@H](O[C@H]2[C@H](O)[C@@H](O[C@H]3O[C@H](CO)[C@@H](O)[C@H](N)[C@H]3O)[C@H](N)C[C@@H]2N)[C@H](N)C[C@@H]1O [TOBRAMYCIN]
MIC (Pseudomonas aeruginosa [1]): 50 µg/mL (≈ 107 µM)
MIC (Pseudomonas aeruginosa [2]): 1 µg/mL (≈ 2.14 µM)
MIC (Pseudomonas aeruginosa [3]): 0.5 µg/mL (≈ 1.07 µM)
MIC (Pseudomonas aeruginosa [4]): 1 µg/mL (≈ 2.14 µM)
MIC (Pseudomonas aeruginosa [5]): 100 µg/mL (≈ 214 µM)
MIC (Pseudomonas aeruginosa [6]): 0.5 µg/mL (≈ 1.07 µM)
MIC (Pseudomonas aeruginosa [7]): 1 µg/mL (≈ 2.14 µM)
MIC (Escherichia coli): 1 µg/mL (≈ 2.14 µM)
MIC (Pseudomonas aeruginosa [8]): 100 µg/mL (≈ 214 µM)
MIC (Pseudomonas aeruginosa [9]): 1 µg/mL (≈ 2.14 µM)
MIC (Staphylococcus aureus [10]): > 64 µg/mL
MIC (Pseudomonas aeruginosa [11]): > 32 µg/mL
MIC (Pseudomonas aeruginosa [12]): 0.5 µg/mL (≈ 1.07 µM)
MIC (Pseudomonas aeruginosa [13]): 2 µg/mL (≈ 4.28 µM)
MIC (Enterococcus faecalis): 32 µg/mL (≈ 68.4 µM)
MIC (Pseudomonas aeruginosa [14]): > 200 µg/mL
MIC (Pseudomonas aeruginosa [15]): 6.3 µg/mL (≈ 13.5 µM)
MIC (Pseudomonas aeruginosa [16]): 0.25 µg/mL (≈ 0.535 µM)
MIC (Pseudomonas aeruginosa [17]): 1 µg/mL (≈ 2.14 µM)
MIC (Staphylococcus aureus [18]): 1 µg/mL (≈ 2.14 µM)
MIC (Pseudomonas aeruginosa [19]): 50 µg/mL (≈ 107 µM)
MIC (Pseudomonas aeruginosa [20]): 1 µg/mL (≈ 2.14 µM)
MIC (Pseudomonas aeruginosa [21]): 100 µg/mL (≈ 214 µM)

CN(C)[C@@H]1C(O)=C(C(N)=O)C(=O)[C@@]2(O)C(O)=C3C(=O)c4c(O)cccc4[C@@](C)(O)[C@H]3C[C@@H]12
Activity (Pseudomonas aeruginosa [22]): Resistant
Activity (Pseudomonas aeruginosa [23]): Resistant
Activity (Pseudomonas aeruginosa [24]): Resistant
Activity (Pseudomonas aeruginosa [25]): Resistant
Activity (Pseudomonas aeruginosa [26]): Resistant
Activity (Pseudomonas aeruginosa [27]): Resistant
Activity (Pseudomonas aeruginosa [28]): Resistant
Activity (Pseudomonas aeruginosa [29]): Resistant
Activity (Pseudomonas aeruginosa [30]): Resistant
Activity (Pseudomonas aeruginosa [31]): Resistant
Activity (Pseudomonas aeruginosa [32]): Resistant
Activity (Pseudomonas aeruginosa [33]): Partial resistance
Activity (Pseudomonas aeruginosa [34]): Resistant
Activity (Pseudomonas aeruginosa [35]): Resistant
Activity (Pseudomonas aeruginosa [36]): Resistant
Activity (Pseudomonas aeruginosa [37]): Resistant
Activity (Pseudomonas aeruginosa [38]): Susceptible
